Reference: ChEMBL document CHEMBL2202972, “Synthesis and biological evaluation of 2-substituted-4-(3',4',5'-trimethoxyphenyl)-5-aryl thiazoles as anticancer agents” (Bioorg Med Chem, 2012)

How the values were obtained:
A549 [1] = assay: Antiproliferative activity against human A549 cells after 72 hrs by MTT assay; type: functional, cell-based; conditions: A549, 72 h
HT-29 = assay: Antiproliferative activity against human HT-29 cells after 72 hrs by MTT assay; type: functional, cell-based; conditions: HT-29, 72 h
HeLa = assay: Antiproliferative activity against human HeLa cells after 72 hrs by MTT assay; type: functional, cell-based
HL-60 = assay: Antiproliferative activity against human HL60 cells after 72 hrs by MTT assay; type: functional, cell-based; conditions: HL-60, 72 h
MCF7 = assay: Antiproliferative activity against human MCF7 cells after 72 hrs by MTT assay; type: functional, cell-based; conditions: MCF7, 72 h
Jurkat = assay: Antiproliferative activity against human Jurkat cells after 72 hrs by MTT assay; type: functional, cell-based
Procedure, shortened: (§1)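 Cells seeded at 8 × 10³ per well and incubated 18 h at 37 °C, 5% CO₂, then exposed to a range of compound concentrations for 72 h at 37 °C. Jurkat and HL-60 were grown in RPMI-1640, the others in DMEM, with penicillin, streptomycin and 10% FBS. DMSO stocks (10 mM); DMSO ≤0.25% final. Viability by MTT. […] Mean ± SE of ≥3 independent experiments.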

[2] = Inhibition of bovine brain tubulin polymerization preincubated for 15 mins by turbidimetric analysis; set-up: species or system Bos taurus
Procedure, shortened: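 Bovine brain tubulin (10 μM) in glutamate buffer preincubated with varying compound concentrations for 15 min at 30 °C, then chilled to 0 °C. GTP 0.4 mM added and mixtures warmed to 30 °C in a spectrophotometer; assembly followed by turbidity at 350 nm.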

Bos taurus = organism: Bos taurus; assay: Displacement of [3H]colchicine from tubulin in bovine brain at 5 uM DEAE-cellulose filter method
[3] = Antiproliferative activity against human doxorubicin-resistant LoVo/DX cells overexpressing P-glycoprotein after 72 hrs by MTT assay; type: functional, cell-based
Procedure, shortened: (§2)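 Resistant sublines cultured under selection: LoVo^Doxo (doxorubicin-resistant LoVo subclone) in complete Ham's F12 with doxorubicin 0.1 μg/mL; A549-T12 in complete DMEM with taxol 12 nM. Seeded at 8 × 10³ per well, 18 h preincubation, then 72 h compound exposure at 37 °C. MTT read-out.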

LoVo [4] = assay: Antiproliferative activity against human LoVo cells after 72 hrs by MTT assay; type: functional, cell-based; procedure, shortened: as §1
LoVo [5] = assay: Resistance ratio of IC50 for human doxorubicin-resistant LoVo/DX cells overexpressing P-glycoprotein to IC50 for human LoVo cells; type: functional
[6] = Antiproliferative activity against human vinblastine-resistant CEM/VBL100 cells overexpressing P-glycoprotein after 72 hrs by MTT assay; type: functional, cell-based; conditions: CEM/VBL100, 72 h
A549 [7] = assay: Resistance ratio of IC50 for human taxol-resistant A549-T12 cells expressing tubulin mutant gene to IC50 for human A549 cells; type: functional
[8] = Antiproliferative activity against human taxol-resistant A549-T12 cells expressing tubulin mutant gene after 72 hrs by MTT assay; type: functional, cell-based; conditions: A549, 72 h; procedure, shortened: as §2
CCRF-CEM [9] = assay: Resistance ratio of IC50 for human vinblastine-resistant CEM/VBL100 cells overexpressing P-glycoprotein to IC50 for human CEM cells; type: functional
CCRF-CEM [10] = assay: Antiproliferative activity against human CEM cells after 72 hrs by MTT assay; type: functional, cell-based

SMILES: CCOc1ccc(-c2sc(N(C)C)nc2-c2cc(OC)c(OC)c(OC)c2)cc1
- IC50 (A549 [1]): > 10000 nM
- IC50 (HT-29): 6030 nM
- IC50 (HeLa): 3260 nM
- IC50 (HL-60): 303 nM
- IC50 (MCF7): > 10000 nM
- IC50 (Jurkat): 4150 nM
- IC50 [2]: > 20000 nM

SMILES: CNc1nc(-c2cc(OC)c(OC)c(OC)c2)c(-c2ccc3ccccc3c2)s1
- IC50 (A549 [1]): 151 nM
- IC50 (HT-29): 38.2 nM
- IC50 (HeLa): 128 nM
- inhibition (Bos taurus): 78%
- IC50 (HL-60): 143 nM
- IC50 (MCF7): 21.1 nM
- IC50 (Jurkat): 51.1 nM
- IC50 [2]: 960 nM

SMILES: COc1cc(-c2nc(C)sc2-c2ccc(C)cc2)cc(OC)c1OC
- IC50 (A549 [1]): 1950 nM
- IC50 (HT-29): 722 nM
- IC50 (HeLa): 1100 nM
- IC50 (HL-60): 1510 nM
- IC50 (MCF7): 1740 nM
- IC50 (Jurkat): 517 nM

SMILES: COc1cc(-c2nc(N(C)C)sc2-c2ccc(C(F)(F)F)cc2)cc(OC)c1OC
- IC50 (A549 [1]): > 10000 nM
- IC50 (HT-29): > 10000 nM
- IC50 (HeLa): > 10000 nM
- IC50 (HL-60): > 10000 nM
- IC50 (MCF7): > 10000 nM
- IC50 (Jurkat): > 10000 nM
- IC50 [2]: > 20000 nM

SMILES: CNc1nc(-c2cc(OC)c(OC)c(OC)c2)c(-c2ccc(C(F)(F)F)cc2)s1
- IC50 (A549 [1]): 4560 nM
- IC50 (HT-29): 1240 nM
- IC50 (HeLa): 3400 nM
- IC50 (HL-60): 3170 nM
- IC50 (MCF7): 7280 nM
- IC50 (Jurkat): 3010 nM

SMILES: COc1cc(-c2nc(N(C)C)sc2-c2ccc3ccccc3c2)cc(OC)c1OC
- IC50 (A549 [1]): 2900 nM
- IC50 (HT-29): 729 nM
- IC50 (HeLa): 1400 nM
- IC50 (HL-60): 2570 nM
- IC50 (MCF7): 2380 nM
- IC50 (Jurkat): 836 nM
- IC50 [2]: > 20000 nM

SMILES: CNc1nc(-c2cc(OC)c(OC)c(OC)c2)c(-c2ccc(OC)cc2)s1
- IC50 [3]: 152 nM
- IC50 (LoVo [4]): 190 nM
- IC50 (A549 [1]): 138 nM
- IC50 (HT-29): 6.3 nM
- Ratio IC50 (LoVo [5]): 0.8
- IC50 (HeLa): 70.1 nM
- inhibition (Bos taurus): 61%
- IC50 [6]: 15 nM
- Ratio IC50 (A549 [7]): 0.9
- IC50 [8]: 125 nM
- Ratio IC50 (CCRF-CEM [9]): 1.5
- IC50 (HL-60): 27.3 nM
- IC50 (MCF7): 37.6 nM
- IC50 (CCRF-CEM [10]): 10 nM
- IC50 (Jurkat): 34.3 nM
- IC50 [2]: 1300 nM

SMILES: COc1ccc(-c2sc(C)nc2-c2cc(OC)c(OC)c(OC)c2)cc1
- IC50 (A549 [1]): 2560 nM
- IC50 (HT-29): 1420 nM
- IC50 (HeLa): 500 nM
- IC50 (HL-60): 3430 nM
- IC50 (MCF7): 606 nM
- IC50 (Jurkat): 1760 nM
